From BindingDB's records for doi:10.1021/jm950541c (Georgia Institute of Technology, 1996)

Target: T1, Calpain-2 catalytic subunit (Homo sapiens, UniProt P17655)
T1 sequence (P17655 whole entry): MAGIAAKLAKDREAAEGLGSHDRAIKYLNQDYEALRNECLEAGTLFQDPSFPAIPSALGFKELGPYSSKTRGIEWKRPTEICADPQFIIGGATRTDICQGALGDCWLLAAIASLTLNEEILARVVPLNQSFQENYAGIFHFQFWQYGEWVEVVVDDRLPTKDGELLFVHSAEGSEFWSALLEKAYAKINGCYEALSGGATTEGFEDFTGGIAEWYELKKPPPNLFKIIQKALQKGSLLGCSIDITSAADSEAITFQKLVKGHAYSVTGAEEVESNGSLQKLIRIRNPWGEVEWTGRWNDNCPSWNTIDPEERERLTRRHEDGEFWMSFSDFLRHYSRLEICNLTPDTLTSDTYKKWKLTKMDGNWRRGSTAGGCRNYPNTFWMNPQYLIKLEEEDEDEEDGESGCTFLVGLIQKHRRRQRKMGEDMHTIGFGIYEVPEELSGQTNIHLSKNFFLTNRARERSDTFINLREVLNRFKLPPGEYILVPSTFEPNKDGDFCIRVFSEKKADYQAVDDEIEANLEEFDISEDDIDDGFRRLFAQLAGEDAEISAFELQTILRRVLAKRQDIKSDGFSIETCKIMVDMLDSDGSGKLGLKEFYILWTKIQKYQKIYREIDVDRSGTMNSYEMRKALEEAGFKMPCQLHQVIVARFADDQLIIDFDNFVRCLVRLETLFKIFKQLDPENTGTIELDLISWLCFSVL
Experiment: Compound was evaluated for the inhibition of Cysteine protease Calpain 2
Procedure, shortened: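 Calpain assay in 25 mM Tris, pH 8.0, with 10 mM CaCl₂ and 5% DMSO. Suc-Leu-AMC hydrolysis was read as initial velocity (t = 30-60 s) after a 30 s delay, at room temperature. Five or more inhibitor concentrations (not above 2 × K_obs) were used at two fixed substrate levels. Ki came from Dixon plots (1/v vs I) averaged over triplicates.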

| Compound | Ki |
| --- | --- |
| CCC(NC(=O)C(CC(C)C)NC(=O)OCc1ccccc1)C(=O)C(=O)NCC(O)c1ccc2ccccc2c1 (centres undefined) [{1-[1-(2-Hydroxy-2-naphthalen-2-yl-ethylaminooxalyl)-propylcarbamoyl]-3-methyl-butyl}-carbamic acid benzyl ester] | 110 nM |
| CCC(NC(=O)C(CC(C)C)NC(=O)OCc1ccccc1)C(=O)C(=O)NCC(O)c1c(F)c(F)c(F)c(F)c1F (centres undefined) [{1-[1-(2-Hydroxy-2-pentafluorophenyl-ethylaminooxalyl)-propylcarbamoyl]-3-methyl-butyl}-carbamic acid benzyl ester] | 200 nM |
| CCCC(NC(=O)C(CC(C)C)NC(=O)OCc1ccccc1)C(=O)C(=O)NCC(O)c1ccccc1 (centres undefined) [{1-[1-(2-Hydroxy-2-phenyl-ethylaminooxalyl)-butylcarbamoyl]-3-methyl-butyl}-carbamic acid benzyl ester] | 11000 nM |
| CCC(NC(=O)C(CC(C)C)NC(=O)OCc1ccccc1)C(=O)C(=O)NCC(O)c1ccccc1 (centres undefined) [{1-[1-(2-Hydroxy-2-phenyl-ethylaminooxalyl)-propylcarbamoyl]-3-methyl-butyl}-carbamic acid benzyl ester] | 15 nM |
| CCC(NC(=O)C(CC(C)C)NC(=O)OCc1ccccc1)C(=O)C(=O)NCCO (centres undefined) [{1-[1-(2-Hydroxy-ethylaminooxalyl)-propylcarbamoyl]-3-methyl-butyl}-carbamic acid benzyl ester] | 78 nM |
| CCC(NC(=O)C(CC(C)C)NC(=O)OCc1ccccc1)C(=O)C(=O)NCc1cc(OC)cc(OC)c1 (centres undefined) [{1-[1-(3,5-Dimethoxy-benzylaminooxalyl)-propylcarbamoyl]-3-methyl-butyl}-carbamic acid benzyl ester] | 22 nM |
| CCC(NC(=O)C(CC(C)C)NC(=O)OCc1ccccc1)C(=O)C(=O)NCCCn1ccnc1 (centres undefined) [{1-[1-(3-Imidazol-1-yl-propylaminooxalyl)-propylcarbamoyl]-3-methyl-butyl}-carbamic acid benzyl ester] | 68 nM |
| CCC(NC(=O)C(CC(C)C)NC(=O)OCc1ccccc1)C(=O)C(=O)NCC1(C)CC(O)CC(C)(C)C1 (centres undefined) [{1-[1-(5-Hydroxy-1,3,3-trimethyl-cyclohexylmethyl)-aminooxalyl]-propylcarbamoyl}-3-methyl-butyl)-carbamic acid benzyl ester] | 69 nM |

The next lines start with the values.

| Ki | Compound |
| --- | --- |
| 51 nM | CCC(NC(=O)C(CC(C)C)NC(=O)OCc1ccccc1)C(=O)C(=O)NCCCCCO (centres undefined) [{1-[1-(5-Hydroxy-pentylaminooxalyl)-propylcarbamoyl]-3-methyl-butyl}-carbamic acid benzyl ester] |
| 33 nM | CCC(NC(=O)C(CC(C)C)NC(=O)OCc1ccccc1)C(=O)C(=O)NCc1ccco1 (centres undefined) [{1-[1-(Furan-2-ylmethyl)-aminooxalyl]-propylcarbamoyl}-3-methyl-butyl)-carbamic acid benzyl ester] |
| 150 nM | CCC(NC(=O)C(CC(C)C)NC(=O)OCc1ccccc1)C(=O)C(=O)NCc1nccc2ccccc12 (centres undefined) [{1-[1-(Isoquinolin-1-ylmethyl)-aminooxalyl]-propylcarbamoyl}-3-methyl-butyl)-carbamic acid benzyl ester] |
| 350 nM | CC(C)CC(NC(=O)OCc1ccccc1)C(=O)NC(Cc1ccccc1)C(=O)C(=O)NCC(O)c1c(F)c(F)c(F)c(F)c1F (centres undefined) [{1-[1-Benzyl-2-(2-hydroxy-2-pentafluorophenyl-ethylcarbamoyl)-2-oxo-ethylcarbamoyl]-3-methyl-butyl}-carbamic acid benzyl ester] |
| 50 nM | CC(C)CC(NC(=O)OCc1ccccc1)C(=O)NC(Cc1ccccc1)C(=O)C(=O)NCC(O)c1ccccc1 (centres undefined) [{1-[1-Benzyl-2-(2-hydroxy-2-phenyl-ethylcarbamoyl)-2-oxo-ethylcarbamoyl]-3-methyl-butyl}-carbamic acid benzyl ester] |
| 330 nM | CC(C)CC(NC(=O)OCc1ccccc1)C(=O)NC(Cc1ccccc1)C(=O)C(=O)NCCCN1CCOCC1 (centres undefined) [{1-[1-Benzyl-2-(3-morpholin-4-yl-propylcarbamoyl)-2-oxo-ethylcarbamoyl]-3-methyl-butyl}-carbamic acid benzyl ester] |
